Measured values taken from ChEMBL document CHEMBL1123041, “Synthesis of new bis(aminoethanethiol) (BAT) derivatives: possible ligands for 99mTc brain imaging agents” (J Med Chem, 1985).

How the values were obtained:
Rattus norvegicus [1] = experiment: Biodistribution in Sprague-Dawley rat kidneys(2) 15 minutes after intravenous administration, [99mTc]/[125I] IAP ratio); type: ADME, organism-based, Kidney; conditions: in vivo, 0.25 h
Procedure, shortened: (§1)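 99mTc complex and [125I]iodoantipyrine were co-injected iv into rats. Rats were killed by cardiectomy at 2 or 15 min, and organs were excised, weighed and gamma-counted in two channels with spillover correction. The ratio is 99mTc percent dose divided by 125I percent dose in the same organ, averaged over three rats. Radiochemical purity of the complexes was >95% by reversed-phase HPLC.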

Rattus norvegicus [2] = experiment: Biodistribution in Sprague-Dawley rat skin 2 minutes after intravenous administration, [99mTc]/[125I] IAP ratio); type: ADME, organism-based, Zone of skin; conditions: in vivo; procedure, shortened: as §1
Rattus norvegicus [3] = experiment: Biodistribution in Sprague-Dawley rat small intestine 15 minutes after intravenous administration, [99mTc]/[125I] IAP ratio); type: ADME, organism-based; conditions: in vivo, 0.25 h; procedure, shortened: as §1
Rattus norvegicus [4] = experiment: Biodistribution in Sprague-Dawley rat small intestine 2 minutes after intravenous administration, [99mTc]/[125I] IAP ratio); type: ADME, organism-based; conditions: in vivo; procedure, shortened: as §1
Rattus norvegicus [5] = experiment: Biodistribution in Sprague-Dawley rat spleen 15 minutes after intravenous administration, [99mTc]/[125I] IAP ratio); type: ADME, organism-based; conditions: in vivo, 0.25 h; procedure, shortened: as §1
Rattus norvegicus [6] = experiment: Biodistribution in Sprague-Dawley rat spleen 2 minutes after intravenous administration, [99mTc]/[125I] IAP ratio); type: ADME, organism-based; conditions: in vivo; procedure, shortened: as §1
Rattus norvegicus [7] = experiment: Biodistribution in Sprague-Dawley rat thyroid 15 minutes after intravenous administration, [99mTc]/[125I] IAP ratio); type: ADME, organism-based, Thyroid gland; conditions: in vivo, 0.25 h; procedure, shortened: as §1
Rattus norvegicus [8] = experiment: Biodistribution in Sprague-Dawley rat thyroid 2 minutes after intravenous administration, [99mTc]/[125I] IAP ratio); type: ADME, organism-based, Thyroid gland; conditions: in vivo; procedure, shortened: as §1
Rattus norvegicus [9] = experiment: Biodistribution in Sprague-Dawley rat blood 15 minutes after intravenous administration, [99mTc]/[125I] IAP ratio); type: ADME, organism-based; conditions: in vivo, 0.25 h; procedure, shortened: as §1
Rattus norvegicus [10] = experiment: Biodistribution in Sprague-Dawley rat blood 2 minutes after intravenous administration, [99mTc]/[125I] IAP ratio); type: ADME, organism-based; conditions: in vivo; procedure, shortened: as §1
Rattus norvegicus [11] = experiment: Biodistribution in Sprague-Dawley rat brain 15 minutes after intravenous administration, [99mTc]/[125I] IAP ratio); type: ADME, organism-based; conditions: in vivo, 0.25 h; procedure, shortened: as §1
Rattus norvegicus [12] = experiment: Biodistribution in Sprague-Dawley rat brain 2 minutes after intravenous administration.; type: ADME, organism-based; conditions: in vivo
Procedure, shortened: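 Rats received the 99mTc complex iv together with [125I]iodoantipyrine as internal reference and were killed by cardiectomy. Brain was excised, weighed and gamma-counted. Percent dose/organ was obtained by comparing tissue activity with diluted aliquots of the injected dose, averaged over three rats. Radiochemical purity of the complexes was >95% by HPLC.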

Rattus norvegicus [13] = experiment: Biodistribution in Sprague-Dawley rat heart 15 minutes after intravenous administration, [99mTc]/[125I] IAP ratio); type: ADME, organism-based; conditions: in vivo, 0.25 h; procedure, shortened: as §1
Rattus norvegicus [14] = experiment: Biodistribution in Sprague-Dawley rat heart 2 minutes after intravenous administration, [99mTc]/[125I] IAP ratio); type: ADME, organism-based; conditions: in vivo; procedure, shortened: as §1
Rattus norvegicus [15] = experiment: Biodistribution in Sprague-Dawley rat stomach 15 minutes after intravenous administration, [99mTc]/[125I] IAP ratio); type: ADME, organism-based; conditions: in vivo, 0.25 h; procedure, shortened: as §1
Rattus norvegicus [16] = experiment: Biodistribution in Sprague-Dawley rat stomach 2 minutes after intravenous administration, [99mTc]/[125I] IAP ratio); type: ADME, organism-based; conditions: in vivo; procedure, shortened: as §1
Rattus norvegicus [17] = experiment: Biodistribution in Sprague-Dawley rat kidneys(2) 2 minutes after intravenous administration, [99mTc]/[125I] IAP ratio); type: ADME, organism-based, Kidney; conditions: in vivo; procedure, shortened: as §1
Rattus norvegicus [18] = experiment: Biodistribution in Sprague-Dawley rat liver 15 minutes after intravenous administration, [99mTc]/[125I] IAP ratio); type: ADME, organism-based; conditions: in vivo, 0.25 h; procedure, shortened: as §1
Rattus norvegicus [19] = experiment: Biodistribution in Sprague-Dawley rat liver 2 minutes after intravenous administration, [99mTc]/[125I] IAP ratio); type: ADME, organism-based; conditions: in vivo; procedure, shortened: as §1
Rattus norvegicus [20] = experiment: Biodistribution in Sprague-Dawley rat lungs(2) 15 minutes after intravenous administration, [99mTc]/[125I] IAP ratio); type: ADME, organism-based, Lung; conditions: in vivo, 0.25 h; procedure, shortened: as §1
Rattus norvegicus [21] = experiment: Biodistribution in Sprague-Dawley rat lungs(2) 2 minutes after intravenous administration, [99mTc]/[125I] IAP ratio); type: ADME, organism-based, Lung; conditions: in vivo; procedure, shortened: as §1
Rattus norvegicus [22] = experiment: Biodistribution in Sprague-Dawley rat muscle 15 minutes after intravenous administration, [99mTc]/[125I] IAP ratio); type: ADME, organism-based, Muscle tissue; conditions: in vivo, 0.25 h; procedure, shortened: as §1
Rattus norvegicus [23] = experiment: Biodistribution in Sprague-Dawley rat muscle 2 minutes after intravenous administration, [99mTc]/[125I] IAP ratio); type: ADME, organism-based, Muscle tissue; conditions: in vivo; procedure, shortened: as §1
Rattus norvegicus [24] = experiment: Biodistribution in Sprague-Dawley rat skin 15 minutes after intravenous administration, [99mTc]/[125I] IAP ratio); type: ADME, organism-based, Zone of skin; conditions: in vivo, 0.25 h; procedure, shortened: as §1
[25] = Partition coefficient was determined at pH 7.0.; type: ADME; conditions: octanol/water
Procedure, shortened: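 99mTc-labelled BAT complex shaken with 3 g each of 1-octanol and 0.1 M phosphate buffer (pH 7.0), vortexed 3 min at room temperature, centrifuged 5 min. Two 0.5 g samples per layer counted in a well counter; PC = cpm/g octanol over cpm/g buffer. Octanol layer repartitioned until values were consistent; usually repeated three times.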

Homo sapiens = organism: Homo sapiens; experiment: The human serum protein binding activity was determined; type: functional
Procedure, shortened: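 Equilibrium dialysis: 0.4 mL pooled human serum against 0.4 mL 0.15 M phosphate buffer pH 7.4 containing 99mTc complex (~0.025 μCi), rotated 18 h at 37 °C. Both sides weighed and counted; percent free = buffer/serum radioactivity concentration ratio × 100. Membrane counted afterwards to check membrane binding.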

Rattus norvegicus [26] = experiment: Biodistribution in Sprague-Dawley rat brain 2 minutes after intravenous administration, [99mTc]/[125I] IAP ratio); type: ADME, organism-based; conditions: in vivo; procedure, shortened: as §1

Row | Dose (Rattus norvegicus [1]) | Dose (Rattus norvegicus [2]) | Dose (Rattus norvegicus [3]) | Dose (Rattus norvegicus [4]) | Dose (Rattus norvegicus [5]) | Dose (Rattus norvegicus [6]) | Dose (Rattus norvegicus [7]) | Dose (Rattus norvegicus [8]) | Dose (Rattus norvegicus [9]) | Dose (Rattus norvegicus [10]) | Dose (Rattus norvegicus [11]) | Dose (Rattus norvegicus [13]) | Dose (Rattus norvegicus [14]) | Dose (Rattus norvegicus [15]) | Dose (Rattus norvegicus [16]) | Dose (Rattus norvegicus [17]) | Dose (Rattus norvegicus [18]) | Dose (Rattus norvegicus [19]) | Dose (Rattus norvegicus [20]) | Dose (Rattus norvegicus [21]) | Structure (SMILES) | further results
1 | 1.73% | 7.45% | 18.2% | 6.24% | 0.323% | 0.407% | 0.057% | 0.189% | 4.77% | 14.5% | 0.229% | 0.441% | 3.31% | 5.46% | 1.61% | 4.75% | 25.4% | 29% | 1.52% | 4.94% | CC(C)(S)CNCC(NCC(C)(C)S)c1ccccc1O (configuration not stated) | Dose (Rattus norvegicus [12]): 0.408%; Dose (Rattus norvegicus [22]): 12.4%; Dose (Rattus norvegicus [23]): 8.66%; Dose (Rattus norvegicus [24]): 8.17%; Partition coefficient [25]: 248; Free (Homo sapiens): 14.7%
2 | 1.1% | 5.21% | 12.5% | 4.47% | 0.197% | 0.149% | 0.063% | 0.292% | 2.56% | 7.81% | 0.297% | 0.395% | 4.46% | 3.16% | 1.07% | 3.23% | 17.4% | 11.9% | 0.877% | 5.49% | COc1ccccc1C(CNCC(C)(C)S)NCC(C)(C)S (configuration not stated) | Dose (Rattus norvegicus [26]): 2.3%; Dose (Rattus norvegicus [22]): 15.1%; Dose (Rattus norvegicus [23]): 7.09%; Dose (Rattus norvegicus [24]): 11.8%; Partition coefficient [25]: 260; Free (Homo sapiens): 23.4%
